SMILES strings stand for the structures.

The assay addresses Amyloid-beta precursor protein (Homo sapiens, UniProt P05067). Kind of assay: Binding affinity to human amyloid beta (1 to 42) fibril by fluorescence intensity assay. In a few lines: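 Fibrils grown from human insulin (3 mg/mL, Tris-HCl 50 mM pH 3), E. coli-expressed human α-syn (3 mg/mL, pH 7.4) or Aβ(1–42) (0.5 mg/ml, 1% NH4OH). Fibril level taken as supernatant protein depletion. Plate-reader intensity read at each ligand's maximal excitation/emission wavelengths, dye blanks subtracted. Kd from single-site saturation fit.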

Chain of Amyloid-beta precursor protein (P05067 whole entry): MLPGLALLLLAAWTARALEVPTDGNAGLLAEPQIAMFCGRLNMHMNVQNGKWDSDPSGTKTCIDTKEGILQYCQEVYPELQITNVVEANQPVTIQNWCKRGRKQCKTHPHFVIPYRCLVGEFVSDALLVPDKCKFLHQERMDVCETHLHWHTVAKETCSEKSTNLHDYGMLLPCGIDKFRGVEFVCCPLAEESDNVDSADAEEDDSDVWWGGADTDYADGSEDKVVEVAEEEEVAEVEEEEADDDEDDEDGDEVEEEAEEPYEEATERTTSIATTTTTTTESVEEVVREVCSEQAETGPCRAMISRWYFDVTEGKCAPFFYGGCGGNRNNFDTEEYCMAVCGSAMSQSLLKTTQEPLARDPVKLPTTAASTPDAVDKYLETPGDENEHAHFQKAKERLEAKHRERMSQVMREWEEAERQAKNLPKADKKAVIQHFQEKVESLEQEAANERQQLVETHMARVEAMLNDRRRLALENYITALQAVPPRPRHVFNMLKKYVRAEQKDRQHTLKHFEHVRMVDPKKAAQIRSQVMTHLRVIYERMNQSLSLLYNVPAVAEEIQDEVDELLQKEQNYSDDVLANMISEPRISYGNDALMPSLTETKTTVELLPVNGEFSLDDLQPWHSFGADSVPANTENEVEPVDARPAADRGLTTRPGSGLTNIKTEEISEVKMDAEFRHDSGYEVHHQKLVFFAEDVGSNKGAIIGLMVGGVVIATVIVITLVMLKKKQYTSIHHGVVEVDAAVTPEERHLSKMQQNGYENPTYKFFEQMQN

For `CN(CCF)c1ccc(/C=C/c2nc3ccccc3s2)cc1`, binding was characterised by a dissociation constant (Kd) of 91 nM. With `CN(CCF)c1ccc(/C=C\c2nc3ccccc3o2)cc1`, binding was put at a Kd of 167 nM. Against the preceding compound, the Kd is about 1.8-fold higher.

For the compound `CN(CCF)c1ccc(/C=C/c2nc3ccccc3n2C)cc1`, the Kd came out at 192 nM. Consider `CN(CCF)c1ccc(/C=C/c2nc3ccccc3o2)cc1`, for which binding was put at a Kd of 222 nM. For `CN(CCF)c1ccc(/C=C\c2nc3ccccc3s2)cc1`, the equilibrium dissociation constant (Kd) is 42 nM. `CN(CCF)c1ccc(/C=C\c2nc3ccccc3n2C)cc1` had a Kd of 286 nM. Turning to `CN(CCF)c1ccc(/C=C/c2nc3ccccc3[nH]2)cc1`, binding was put at a Kd of 278 nM.
